{"source": "paper PMC9299459", "about": "(Clinical Pharmacology in Drug Development, 2021)", "key": {"[1]": {"settings": "aqueous solution, cited from earlier work"}, "[2]": {"settings": "repeated administration; cited from earlier work"}, "[3]": {"type": "in vivo, human", "settings": "for AUC(0-inf): AUCinf; for AUC(0-t): AUClast"}, "Safety and tolerability": {"assay": "Safety and tolerability", "type": "in vivo, human", "settings": "healthy participants", "in_short": "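Open-label, randomized, 2-period, 2-sequence crossover in healthy men and women of non-childbearing potential, aged 18–55 years. Arms were a single oral 250 mg dose of test compound after overnight fast, or the same dose on day 5 of proton pump inhibitor 40 mg daily for 5 days. Dosing was supervised, in the morning with 240 mL water. All participants dosed at least once were included. AEs, ECGs, vital signs and safety labs were reviewed throughout.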"}, "[4]": {"settings": "healthy participants, plasma, single oral crizotinib 250 mg on day 5 of esomeprazole 40 mg/day (n = 15)"}, "[5]": {"settings": "healthy participants, single oral crizotinib 250 mg on day 5 of esomeprazole 40 mg/day (n = 15)"}, "[6]": {"settings": "human, plasma, oral, 250 mg, Adjusted Geometric Mean, Reference, Reference: single 250-mg crizotinib dose after overnight fasting"}, "[7]": {"settings": "human, plasma, oral, Adjusted Geometric Mean, Test, Test: esomeprazole 40 mg per day for 5 days and single 250-mg crizotinib dose after overnight fasting on day 5"}, "[8]": {"settings": "human, plasma, po, 250 mg, Arithmetic Mean ± SD, healthy participants, plasma, single oral crizotinib 250 mg on day 5 of esomeprazole 40 mg/day (n = 15)"}, "[9]": {"settings": "human, plasma, po, 250 mg, Geometric Mean (%CV), healthy participants, plasma, single oral crizotinib 250 mg on day 5 of esomeprazole 40 mg/day (n = 15)"}, "[10]": {"settings": "N = 15 per treatment, MedDRA preferred term"}, "[11]": {"settings": "Reference: single 250-mg crizotinib dose after overnight fasting"}, "[12]": {"settings": "Test: esomeprazole 40 mg per day for 5 days and single 250-mg crizotinib dose after overnight fasting on day 5"}, "[13]": {"settings": "molar ratio PF-06260182/crizotinib, single oral crizotinib 250 mg alone (n = 15)"}}, "note": "Entries after “also recorded” stand apart in the source; their conditions may differ. Read-outs that look alike come from different tables or passages of the source.", "data": [{"smiles": "C[C@@H](Oc1cc(-c2cnn(C3CCNCC3)c2)cnc1N)c1c(Cl)ccc(F)c1Cl", "note": "[Crizotinib]", "values": [{"measurement": "solubility", "setting": "[1]; pH 1.6", "result": "> 10", "unit": "mg/mL"}, {"measurement": "solubility", "setting": "[1]; pH 8.2", "result": "< 0.1", "unit": "mg/mL"}, {"measurement": "time to steady state", "setting": "[2]", "result": 15, "unit": "days"}, {"measurement": "Effect of esomeprazole coadministration on peak exposure (Cmax)", "setting": "[3]; esomeprazole 40 mg once daily x 5 days, single crizotinib 250 mg", "result": "did not affect; also recorded: no effect"}, {"measurement": "tmax, median (range)", "setting": "[3]; [4]", "result": "5.00 (3.00‐6.00) h"}, {"measurement": "CL/F (apparent clearance after oral dose), Arithmetic Mean ± SD", "setting": "[3]; [5]", "result": "124.8 ± 40.9", "unit": "L/h"}, {"measurement": "CL/F (apparent clearance after oral dose), Geometric Mean (%CV)", "setting": "[3]; [5]", "result": "117.8 (33) L/h"}, {"measurement": "AUC(0-inf)", "setting": "[3]; [6]", "result": 2.37, "unit": "µg·h/mL"}, {"measurement": "AUC(0-t)", "setting": "[3]; [6]", "result": 2.24, "unit": "µg·h/mL"}, {"measurement": "Cmax", "setting": "[3]; [6]", "result": 0.115, "unit": "µg/mL"}, {"measurement": "AUC(0-inf)", "setting": "[3]; [7]", "result": 2.12, "unit": "µg·h/mL"}, {"measurement": "AUC(0-t)", "setting": "[3]; [7]", "result": 2.01, "unit": "µg·h/mL"}, {"measurement": "Cmax", "setting": "[3]; [7]", "result": 0.117, "unit": "µg/mL"}, {"measurement": "Tmax", "setting": "[3]; human, plasma, po, 250 mg", "result": 5, "unit": "h"}, {"measurement": "half-life", "setting": "[3]; human, plasma, po, 250 mg", "result": "35.8 ± 4.4", "unit": "h"}, {"measurement": "AUC(0-inf)", "setting": "[3]; [8]", "result": "2.27 ± 0.891", "unit": "µg·h/mL"}, {"measurement": "AUC(0-inf)", "setting": "[3]; [9]", "result": 2.12, "unit": "µg·h/mL"}, {"measurement": "AUC(0-t)", "setting": "[3]; [8]", "result": "2.17 ± 0.876", "unit": "µg·h/mL"}, {"measurement": "AUC(0-t)", "setting": "[3]; [9]", "result": 2.02, "unit": "µg·h/mL"}, {"measurement": "Cmax", "setting": "[3]; [8]", "result": "0.119 ± 0.0329", "unit": "µg/mL"}, {"measurement": "Cmax", "setting": "[3]; [9]", "result": 0.115, "unit": "µg/mL"}, {"measurement": "half-life", "setting": "[3]; human, plasma, po, 250 mg, t1/2 (terminal elimination half-life), Arithmetic Mean ± SD, healthy participants, plasma, single oral crizotinib 250 mg after overnight fast, alone (n = 15)", "result": "33.2 ± 7", "unit": "h"}, {"measurement": "Median time to Cmax", "setting": "[3]; with or without esomeprazole, single crizotinib 250 mg", "result": 5, "unit": "h"}, {"measurement": "gastrointestinal disorders (system organ class), all causality", "setting": "Safety and tolerability", "result": 11, "unit": "participants"}, {"measurement": "nervous system disorders (system organ class), all causality", "setting": "Safety and tolerability", "result": 4, "unit": "participants"}, {"measurement": "treatment-related gastrointestinal disorders (system organ class)", "setting": "Safety and tolerability", "result": 11, "unit": "participants"}, {"measurement": "Discontinuations due to AEs, all causality", "setting": "Safety and tolerability; N = 15 per treatment", "result": 0}, {"measurement": "Dose reductions or temporary discontinuation due to AEs", "setting": "Safety and tolerability; N = 15 per treatment", "result": 0}, {"measurement": "Participants with AEs, all causality", "setting": "Safety and tolerability; N = 15 per treatment", "result": "12 (12)"}, {"measurement": "Participants with AEs, treatment-related", "setting": "Safety and tolerability; N = 15 per treatment", "result": "12 (12)"}, {"measurement": "Participants with serious AEs", "setting": "Safety and tolerability; N = 15 per treatment", "result": 0}, {"measurement": "Participants with severe AEs", "setting": "Safety and tolerability; N = 15 per treatment", "result": 0}, {"measurement": "Abdominal pain upper, all causality", "setting": "Safety and tolerability; [10]", "result": 0}, {"measurement": "Abdominal pain, all causality", "setting": "Safety and tolerability; [10]", "result": "3 (3)"}, {"measurement": "Abdominal pain, treatment-related", "setting": "Safety and tolerability; [10]", "result": "3 (3)"}, {"measurement": "Abnormal gastrointestinal sounds, all causality", "setting": "Safety and tolerability; [10]", "result": "1 (1)"}, {"measurement": "Abnormal gastrointestinal sounds, treatment-related", "setting": "Safety and tolerability; [10]", "result": "1 (1)"}, {"measurement": "Diarrhea, all causality", "setting": "Safety and tolerability; [10]", "result": "11 (11)"}, {"measurement": "Diarrhea, treatment-related", "setting": "Safety and tolerability; [10]", "result": "11 (11)"}, {"measurement": "Dizziness, all causality", "setting": "Safety and tolerability; [10]", "result": "2 (2)"}, {"measurement": "Dizziness, treatment-related", "setting": "Safety and tolerability; [10]", "result": "2 (2)"}, {"measurement": "Fatigue, all causality", "setting": "Safety and tolerability; [10]", "result": "2 (2)"}, {"measurement": "Fatigue, treatment-related", "setting": "Safety and tolerability; [10]", "result": "2 (2)"}, {"measurement": "Headache, all causality", "setting": "Safety and tolerability; [10]", "result": "2 (2)"}, {"measurement": "Headache, treatment-related", "setting": "Safety and tolerability; [10]", "result": "2 (2)"}, {"measurement": "Nausea, all causality", "setting": "Safety and tolerability; [10]", "result": "2 (2)"}, {"measurement": "Nausea, treatment-related", "setting": "Safety and tolerability; [10]", "result": "2 (2)"}, {"measurement": "Number of AEs, all causality", "setting": "Safety and tolerability; treatment-emergent", "result": 28}, {"measurement": "Number of AEs, treatment-related", "setting": "Safety and tolerability; treatment-emergent", "result": 24}, {"measurement": "Number of AEs, treatment-related", "setting": "Safety and tolerability; treatment-emergent, listed as crizotinib", "result": "Twenty‐four"}, {"measurement": "Overall safety and tolerability", "setting": "Safety and tolerability; single 250-mg dose", "result": "generally safe and well tolerated"}]}, {"smiles": "CC(Oc1cc(-c2cnn(C3CCNC(=O)C3)c2)cnc1N)c1c(Cl)ccc(F)c1Cl", "note": "(stereo not shown) [PF‐06260182]", "values": [{"measurement": "AUCinf, Adjusted Geometric Mean, Reference", "setting": "[3]; [11]", "result": 0.446, "unit": "µg·h/mL"}, {"measurement": "AUClast, Adjusted Geometric Mean, Reference", "setting": "[3]; [11]", "result": 0.4369, "unit": "µg·h/mL"}, {"measurement": "Cmax, Adjusted Geometric Mean, Reference", "setting": "[3]; [11]", "result": 0.0348, "unit": "µg/mL"}, {"measurement": "AUCinf, Adjusted Geometric Mean, Test", "setting": "[3]; [12]", "result": 0.3678, "unit": "µg·h/mL"}, {"measurement": "AUClast, Adjusted Geometric Mean, Test", "setting": "[3]; [12]", "result": 0.3598, "unit": "µg·h/mL"}, {"measurement": "Cmax, Adjusted Geometric Mean, Test", "setting": "[3]; [12]", "result": 0.0269, "unit": "µg/mL"}, {"measurement": "apparent t1/2, mean value", "setting": "[3]; both treatments (crizotinib alone and with esomeprazole)", "result": "≈ 20 hours"}, {"measurement": "AUCinf, Arithmetic Mean ± SD", "setting": "[3]; [4]", "result": "0.383 ± 0.127", "unit": "µg·h/mL"}, {"measurement": "AUCinf, Geometric Mean (%CV)", "setting": "[3]; [4]", "result": "364 (33) ng • h/mL"}, {"measurement": "AUClast, Arithmetic Mean ± SD", "setting": "[3]; [4]", "result": "0.376 ± 0.126", "unit": "µg·h/mL"}, {"measurement": "AUClast, Geometric Mean (%CV)", "setting": "[3]; [4]", "result": "357 (34) ng • h/mL"}, {"measurement": "Cmax, Arithmetic Mean ± SD", "setting": "[3]; [4]", "result": "0.0277 ± 0.0068", "unit": "µg/mL"}, {"measurement": "Cmax, Geometric Mean (%CV)", "setting": "[3]; [4]", "result": "26.8 (25) ng/mL"}, {"measurement": "t1/2 (terminal elimination half-life), Arithmetic Mean ± SD", "setting": "[3]; [4]", "result": "19.5 ± 5.9", "unit": "h"}, {"measurement": "tmax, median (range)", "setting": "[3]; [4]", "result": "6.00 (5.00‐8.05) h"}, {"measurement": "MRAUCinf (metabolite to parent ratio of AUCinf), Geometric Mean (%CV)", "setting": "[3]; molar ratio PF-06260182/crizotinib, single oral crizotinib 250 mg alone (n = 14)", "result": "0.18 (16)"}, {"measurement": "MRAUClast (metabolite to parent ratio of AUClast), Geometric Mean (%CV)", "setting": "[3]; [13]", "result": "0.19 (18)"}, {"measurement": "MRCmax (metabolite to parent ratio of Cmax), Geometric Mean (%CV)", "setting": "[3]; [13]", "result": "0.29 (26)"}]}, {"smiles": "COc1ccc2nc([S@@+]([O-])Cc3ncc(C)c(OC)c3C)[nH]c2c1", "note": "[esomeprazole, Esomeprazole]", "values": [{"measurement": "gastrointestinal disorders (system organ class), all causality", "setting": "Safety and tolerability", "result": 3, "unit": "participants"}, {"measurement": "nervous system disorders (system organ class), all causality", "setting": "Safety and tolerability", "result": 2, "unit": "participants"}, {"measurement": "treatment-related gastrointestinal disorders (system organ class)", "setting": "Safety and tolerability", "result": 3, "unit": "participants"}, {"measurement": "Number of AEs, treatment-related", "setting": "Safety and tolerability; treatment-emergent", "result": 7}]}]}
